Square brackets hold non-standard residues; d marks the D form. Peptide text beside a SMILES is read from it.
Key:
Saos-2 cells = test: cytochrome c release, immunolocalization; format: cell-based; details: 10 µM, 24 h
[1] = system: Cyt c release in MDA-MB-468 cells; test: Cyt c release from mitochondria; format: cell-based, human; details: 48 h; doxorubicin 5 μM
How it was run: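 MDA-MB-468 cells were grown as a monolayer in Leibovitz's L-15 with 10% FBS at 37 °C without CO2, then seeded at 125 000 cells/ml. They were exposed to the test compounds for 48 h at the indicated concentrations. Cytochrome c release was quantified with a flow-cytometric cytochrome c release kit per the manufacturer's protocol, and cells were analysed on a flow cytometer.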

[2] = patients with advance solid tumors; cited from earlier work
[3] = solubility in culture medium; format: physicochemical
[4] = system: Bcl-2 family proteins, IAPs and caspases in MDA-MB-468 cells; test: western blots of apoptosis-related proteins and caspases; format: cell-based, human; details: 72 h
How it was run: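 MDA-MB-468 cells were treated for 72 h with TAT-NBI1, erlotinib or both at the indicated μM concentrations. Whole-cell extracts were made in 25 mM Tris-HCl pH 7.4, 1 mM EDTA, 1 mM EGTA and 1% SDS with protease and phosphatase inhibitors, and protein was quantified by BCA. Lysates were run on SDS-PAGE, transferred to nitrocellulose and immunoblotted.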

SKBr3 cells = test: MTT and trypan blue cell viability assays; format: cell-based, human
MDA-MB-231 cell line = test: cell viability IC50 determination; format: cell-based; details: Homo sapiens, MDA-MB-231, read-out: IC50 (MDA-MB-231)
[5] = system: caspase-3/7 activity in MDA-MB-231 cells; test: caspase activation assay in cellular extracts; format: cell-based
How it was run: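 MDA-MB-231 cells were grown in Leibovitz's L-15 with 10% FBS at 37 °C without CO2. Cells were co-treated with TAT-NBI1/erlotinib at the indicated μM concentrations, with or without necrostatin-1 (100 μM). Etoposide (25 μM) ± necrostatin-1 served as reference. Caspase-3/7 activation was measured in cellular extracts.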

[6] = system: caspase-3/7 activity in MDA-MB-468 cells; test: caspase activation assay in cellular extracts; format: cell-based, human
How it was run: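 MDA-MB-468 cells were cultured in L-15 with 10% FBS at 37 °C without CO2 and seeded at 125 000 cells/ml. They received TAT-NBI1/erlotinib co-treatment at the indicated μM concentrations, with or without necrostatin-1, for 48 h. Caspase-3/7 activity was then measured in cellular extracts.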

## CC[C@@H](C)[C@@H](NC(=O)[C@@H](Cc1c[nH]c2ccccc12)NC(=O)[C@@H](CCCNC(=N)N)NC(=O)[C@H](CCC(N)=O)NC(=O)[C@@H]1CCCN1C(=O)[C@H](CCCNC(=N)N)NC(=O)[C@H](CCCNC(=N)N)NC(=O)[C@H](CCCNC(=N)N)NC(=O)[C@H](CCC(N)=O)NC(=O)[C@H](CCCNC(=N)N)NC(=O)[C@H](CCCNC(=N)N)NC(=O)[C@H](CCCCN)NC(=O)[C@H](CCCCN)NC(=O)[C@H](CCCNC(=N)N)NC(=O)CN)C(=O)N[C@H](CCSC)C(=O)N[C@H](Cc1ccc(O)cc1)C(=O)N[C@H](Cc1ccccc1)C(N)=O [TAT-NBI1] (H-GRKKRRQRRRPQ[dR][dW][dI][dM][dY][dF]-NH2; N-terminus and C-terminus assumed)
Saos-2 cells
  mechanism of cell death followed by cytochrome c release to the cytosol: induced cell death by intrinsic, mitochondrial-mediated, apoptosis

## COc1cccc2c1C(=O)c1c(O)c3c(c(O)c1C2=O)C[C@@](O)(C(=O)CO)C[C@@H]3O[C@H]1C[C@H](N)[C@H](O)[C@H](C)O1 [doxorubicin]
[1]
  Cyt c release to the cytoplasm: Cyt c release to the cytoplasm

## C#Cc1cccc(Nc2ncnc3cc(OCCOC)c(OCCOC)cc23)c1 [erlotinib]
[2]
  plasma concentration at the steady state: ~5 µM
[3]
  solubility: ≤ 20 µM
[4]
  Bim expression: upregulated
SKBr3 cells
  change of lethal dose of erlotinib in the presence of TAT-NBI1: twofold lower
MDA-MB-231 cell line
  IC50: > 20 µM

## CN1C(=O)C(Cc2c[nH]c3ccccc23)NC1=S (stereo not drawn) [nec-1, necrostatin-1]
[5]
  effect on TAT-NBI1/erlotinib-induced caspase activation: inhibited
[6]
  effect on TAT-NBI1/erlotinib-induced caspase activation: inhibited
